# Laboratory results from ChEMBL document CHEMBL1165883, “Synthesis, evaluation and computational studies on a series of acetophenone based 1-(aryloxypropyl)-4-(chloroaryl) piperazines as potential atypical antipsychotics” (2010).
# Calls of active or inactive are those of the source. The calls are words filed in the database; no cut-off is given here.
# Experiments:
# Mus musculus [1] = assay: Antipsychotic activity in ip dosed albino lyka mouse assessed as reversal of apomorphine-induced mesh climbing response administered 10 mins prior to apomorphine challenge after 10 to 30 mins; type: functional
# How it was run: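 Mice of either sex (26–38 g), six per group, habituated singly in a wire-mesh cage (13 cm diameter, 14 cm high). Compound, saline (control) or clozapine (positive control) given ip; apomorphine 2.5 mg kg^-1 ip 10 min later. Climbing was scored over 60 s in the mesh cage at 10, 15, 20, 25 and 30 min: 1 = one–three paws on mesh, 2 = all four. Three titrated dose levels.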
# Mus musculus [2] = assay: Antipsychotic activity in ip dosed albino lyka mouse assessed as reversal of apomorphine-induced stereotype response administered 10 mins prior to apomorphine challenge after 10 to 30 mins; type: functional
# How it was run: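 Mice of either sex (26–38 g) received vehicle, compound or clozapine (positive control), then apomorphine 2.5 mg kg^-1 after 10 min. Stereotypy was scored over 60 s in an inverted 500 ml beaker at 10, 15, 20, 25 and 30 min post-apomorphine: 1 = rearing, sniffing or grooming; 2 = licking or biting. Three dose levels, chosen by initial titration.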
smiles,measurement,setting,value
CC(=O)c1ccccc1OCCCN1CCN(Cc2ccccc2Cl)CC1,ED50,Mus musculus [1],10.5 mg/kg
CC(=O)c1ccccc1OCCCN1CCN(C(=O)c2ccc(Cl)cc2)CC1,ED50,Mus musculus [1],inactive
same,Activity,Mus musculus [2],Active
Clc1ccccc1CN1CCN(Cc2ccccc2Cl)CC1,ED50,Mus musculus [1],7.2 mg/kg
same,Activity,Mus musculus [2],0.86
CC(=O)c1ccc(OCCCN2CCN(Cc3ccccc3Cl)CC2)cc1,ED50,Mus musculus [1],23 mg/kg
CC(=O)c1ccc(OCCCN2CCN(Cc3ccc(Cl)cc3)CC2)cc1,ED50,Mus musculus [1],50 mg/kg
CC(=O)c1ccccc1OCCCN1CCN(Cc2ccc(Cl)cc2)CC1,ED50,Mus musculus [1],10 mg/kg
CC(=O)c1ccccc1OCCCN1CCN(C(=O)c2ccccc2Cl)CC1,ED50,Mus musculus [1],inactive
same,Activity,Mus musculus [2],Active
CC(=O)c1ccc(OCCCN2CCN(C(=O)c3ccccc3Cl)CC2)cc1,ED50,Mus musculus [1],inactive
same,Activity,Mus musculus [2],Active
Clc1ccc(CN2CCN(Cc3ccc(Cl)cc3)CC2)cc1,ED50,Mus musculus [1],10.5 mg/kg
same,Activity,Mus musculus [2],1.02
CC(=O)c1ccc(OCCCN2CCN(C(=O)c3ccc(Cl)cc3)CC2)cc1,ED50,Mus musculus [1],inactive
same,Activity,Mus musculus [2],Active
